We go through one molecule from ChEMBL document CHEMBL4177770, “Discovery of MK-6169, a Potent Pan-Genotype Hepatitis C Virus NS5A Inhibitor with Optimized Activity against Common Resistance-Associated Substitutions” (J Med Chem, 2018).

Data set [1] in a line: AUC in Beagle dog at 5 mg/kg, po by LC/MS method. The format is ADME, organism-based, Canis lupus familiaris. The note with it: in vivo. An outline of the steps: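 Beagle dogs, two animals per dosing group. Oral dose was given in 10% TWEEN. Blood was collected and spun to plasma, and plasma compound levels were measured by LC/MS.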
Data set [2] can be described thus: Cmax in Wistar Han rat at 10 mg/kg, po by LC/MS method. The format is ADME, organism-based. Also noted: dose 10 mg/kg, route oral. The note with it: in vivo. An outline of the steps:
(§1)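 Male Wistar Han rats, two per dosing group, dosed orally at 10 mg/kg in 10% TWEEN. Plasma was separated from collected blood by centrifugation and analysed by LC/MS.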

Data set [3] can be described thus: Drug level in Wistar Han rat at 10 mg/kg, po measured at 24 hrs by LC/MS method. The format is ADME, organism-based. The note with it: in vivo, read-out: Drug uptake. An outline of the steps: as §1
Data set [4] can be described thus: Tmax in Wistar Han rat at 10 mg/kg, po by LC/MS method. The note with it: in vivo. The format is ADME, organism-based. The method, boiled down: as §1
A short description of data set [5]: MRT in Wistar Han rat at 10 mg/kg, po by LC/MS method. Format: ADME, organism-based. The note with it: in vivo. An outline of the steps:
as §1

Data set [6] is described as follows: Tmax in Wistar Han rat at 100 mg/kg, po by LC/MS method. The format is ADME, organism-based. The note with it: in vivo. The method, boiled down: (§2)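 Single rising oral dose study in fed male Wistar Han rats, dosed PO in 10% TWEEN at the indicated doses. Plasma was obtained by centrifuging the blood, and compound levels were determined by LC/MS.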
Data set [7] in a line: AUC in Wistar Han rat at 300 mg/kg, po by LC/MS method. The format is ADME, organism-based. The note with it: in vivo. The method, boiled down:
as §2

Data set [8] in a line: Cmax in Wistar Han rat at 300 mg/kg, po by LC/MS method. Also noted: dose 300 mg/kg, route oral. The note with it: in vivo. Format: ADME, organism-based. The method, boiled down: as §2
Data set [9] deals with T1, Nonstructural protein 5A (Hepatitis C virus) (UniProt Q5L478).
T1 sequence (whole entry): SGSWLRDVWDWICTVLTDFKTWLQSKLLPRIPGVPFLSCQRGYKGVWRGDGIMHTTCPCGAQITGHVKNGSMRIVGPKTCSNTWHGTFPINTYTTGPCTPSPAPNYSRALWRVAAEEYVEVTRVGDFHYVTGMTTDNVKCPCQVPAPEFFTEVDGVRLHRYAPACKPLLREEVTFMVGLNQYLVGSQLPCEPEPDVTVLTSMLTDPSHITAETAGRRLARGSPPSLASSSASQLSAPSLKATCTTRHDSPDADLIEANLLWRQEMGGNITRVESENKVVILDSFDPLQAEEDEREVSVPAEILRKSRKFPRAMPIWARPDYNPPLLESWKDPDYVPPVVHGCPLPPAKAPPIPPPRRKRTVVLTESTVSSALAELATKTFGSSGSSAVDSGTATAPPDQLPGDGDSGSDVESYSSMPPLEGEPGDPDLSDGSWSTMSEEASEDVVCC
The experiment in a line: Inhibition of NS5A M28T mutant in HCV genotype 1a infected in HuH7 replicon cells assessed as decrease in viral replication after 3 days by RT-PCR method. The format is cell-based. The note with it: Hepatitis C virus subtype 1a. (In general: A replicon is a self-replicating genome or part of one, used to study replication in cells.)

In data set [10] the test system is Hepatitis C virus subtype 1a. The experiment in a line: Resistance ratio of EC90 for NS5A K24R mutant in HCV genotype 1a infected in HuH7 replicon cells to EC90 for NS5A in HCV genotype 1a infected in HuH7 replicon cells. The format is cell-based.
Data set [11] has as its system Hepatitis C virus subtype 1a. The data set can be described thus: Resistance ratio of EC90 for NS5A L31M/Y93C double mutant in HCV genotype 1a infected in HuH7 replicon cells to EC90 for NS5A in HCV genotype 1a infected in HuH7 replicon cells. The format is cell-based.
The subject of data set [12] is Hepatitis C virus subtype 1a. The data set can be described thus: Resistance ratio of EC90 for NS5A L31V mutant in HCV genotype 1a infected in HuH7 replicon cells to EC90 for NS5A in HCV genotype 1a infected in HuH7 replicon cells. The format is cell-based.
In data set [13] the test system is Hepatitis C virus subtype 1a. The data set can be described thus: Resistance ratio of EC90 for NS5A R81W mutant in HCV genotype 1a infected in HuH7 replicon cells to EC90 for NS5A in HCV genotype 1a infected in HuH7 replicon cells. The format is cell-based.
In data set [14] the test system is Hepatitis C virus subtype 1a. The data set can be described thus: Resistance ratio of EC90 for NS5A Y93H mutant in HCV genotype 1a infected in HuH7 replicon cells to EC90 for NS5A in HCV genotype 1a infected in HuH7 replicon cells. The format is cell-based.
For data set [15], the target named is T1, Nonstructural protein 5A (Hepatitis C virus). The experiment in a line: Inhibition of NS5A A92K mutant in HCV genotype 1b infected in HuH7 replicon cells assessed as decrease in viral replication after 3 days by RT-PCR method. The note with it: Hepatitis C virus subtype 1b. Format: cell-based.
Data set [16] in a line: Resistance ratio of EC90 for NS3 A156T mutant in HCV genotype 1b infected in HuH7 replicon cells to EC90 for NS5A in HCV genotype 1a infected in HuH7 replicon cells. Format: cell-based.
Data set [17] is described as follows: Resistance ratio of EC90 for NS5A A92T mutant in HCV genotype 1b infected in HuH7 replicon cells to EC90 for NS5A in HCV genotype 1a infected in HuH7 replicon cells. Format: cell-based.
A short description of data set [18]: Resistance ratio of EC90 for NS5A F28L mutant in HCV genotype 2a infected in HuH7 replicon cells to EC90 for NS5A in HCV genotype 1a infected in HuH7 replicon cells. Format: cell-based.
For data set [19], the target named is T1, Nonstructural protein 5A (Hepatitis C virus). The experiment in a line: Inhibition of NS5A L31F mutant in HCV genotype 3a infected in HuH7 replicon cells assessed as decrease in viral replication after 3 days by RT-PCR method. Format: cell-based. The note with it: Hepatitis C virus subtype 3a.
The target is the same in data set [20]. The experiment in a line: Inhibition of NS5A A30T mutant in HCV genotype 3a infected in HuH7 replicon cells assessed as decrease in viral replication after 3 days by RT-PCR method. The note with it: Hepatitis C virus subtype 3a. Format: cell-based.
For data set [21] the target is unchanged. The experiment in a line: Inhibition of NS5A L30H mutant in HCV genotype 4a infected in HuH7 replicon cells assessed as decrease in viral replication after 3 days by RT-PCR method. The format is cell-based. The note with it: Hepatitis C virus subtype 4a.
A short description of data set [22]: Resistance ratio of EC90 for NS5A L31M mutant in HCV genotype 2b infected in HuH7 replicon cells to EC90 for NS5A in HCV genotype 1a infected in HuH7 replicon cells. Format: cell-based.

For `COC(=O)N[C@H](C(=O)N1CCC[C@H]1c1ncc(-c2cc(F)c3c(c2)O[C@@H](c2ccc(C4CC4)s2)n2c-3cc3cc(-c4cnc([C@@H]5CCCN5C(=O)[C@@H](NC(=O)OC)[C@@H]5CCOC(C)(C)C5)[nH]4)ccc32)[nH]1)C(C)C`, the AUC in [1] is 4.19 µM·h; in data set [7], 14.7 µM·h. In addition, the Cmax is 150 to 183 nM in [2] and 1060 nM in data set [8]. For the same molecule, the concentration at 24 h in data set [3] lay in the range of 3 to 11 nM. Moreover, the time to peak (Tmax) in data set [4] turned out to be 3 h; in [6], 2 h. In data set [5], this molecule returned an MRT of 6.5 h. The EC90 amounted to 0.002 nM in data set [9]; 0.026 nM in [15]; 0.29 nM in data set [19]; 0.0036 nM in [20]; 0.072 nM in [21]. Moreover, the Ratio in data set [10] was < 1; in data set [11] it was 43; in data set [12], 1; in data set [13] it was < 1; in data set [14] it was 8; in [16], 1. In addition, the Ratio in [17] was 1; in data set [18] it was < 1; in [22] it was 4.

What is called AUC is the area under the concentration-time curve, a measure of exposure. Read a low AUC as less exposure. As a reminder, the Cmax is the peak of the concentration-time curve. For orientation: Tmax means the time at which the peak concentration occurs. A word on the MRT: it is the average time that molecules of a dose stay in the body. Broadly, the EC90 is the point of the concentration-response curve where the effect stands at 90%.
